Non-standard residues stand in square brackets, D forms with d. Residues, ends and D or L forms follow the SMILES beside them. Tpi = O=C(O)[C@@H]1Cc2c([nH]c3ccccc23)CN1
What follows are compounds tested on Mus musculus (assay: Analgesic activity in ICR mouse assessed as increase in pain threshold at 0.15 mmol/kg, po after 120 mins by tail flick method (reference value: 8.09 +/- 13.28 %)).
Assay type: functional

Compound | Activity [%]
NCCCC[C@H](N)C(=O)N[C@@H](Cc1ccccc1)C(=O)N[C@@H](Cc1c[nH]c2ccccc12)C(=O)O (H-Lys-Phe-Trp-OH) | 20.14
O=C(O)C[C@H](NC(=O)[C@@H]1Cc2c([nH]c3ccccc23)CN1)C(=O)N[C@@H](Cc1ccccc1)C(=O)N[C@@H](Cc1c[nH]c2ccccc12)C(=O)O (H-[Tpi]DFW-OH) | 40.67
O=C(O)CC[C@H](NC(=O)[C@@H]1Cc2c([nH]c3ccccc23)CN1)C(=O)N[C@@H](Cc1ccccc1)C(=O)N[C@@H](Cc1c[nH]c2ccccc12)C(=O)O (H-[Tpi]EFW-OH) | 39.23
O=C(O)[C@H](Cc1c[nH]c2ccccc12)NC(=O)[C@H](Cc1ccccc1)NC(=O)[C@H](Cc1ccccc1)NC(=O)[C@@H]1Cc2c([nH]c3ccccc23)CN1 (H-[Tpi]FFW-OH) | 45.46
O=C(CNC(=O)[C@@H]1Cc2c([nH]c3ccccc23)CN1)N[C@@H](Cc1ccccc1)C(=O)N[C@@H](Cc1c[nH]c2ccccc12)C(=O)O (H-[Tpi]GFW-OH) | 49.09

These compounds were tested on Mus musculus (assay: Analgesic activity in ICR mouse assessed as increase in pain threshold at 0.15 mmol/kg, po after 30 mins by tail flick method (reference value: 5.03 +/- 10.26 %)).
Assay type: functional

Compound | Activity [%]
NCCCC[C@H](N)C(=O)N[C@@H](Cc1ccccc1)C(=O)N[C@@H](Cc1c[nH]c2ccccc12)C(=O)O (H-Lys-Phe-Trp-OH) | 20.16
O=C(O)C[C@H](NC(=O)[C@@H]1Cc2c([nH]c3ccccc23)CN1)C(=O)N[C@@H](Cc1ccccc1)C(=O)N[C@@H](Cc1c[nH]c2ccccc12)C(=O)O (H-[Tpi]DFW-OH) | 22.17
O=C(O)CC[C@H](NC(=O)[C@@H]1Cc2c([nH]c3ccccc23)CN1)C(=O)N[C@@H](Cc1ccccc1)C(=O)N[C@@H](Cc1c[nH]c2ccccc12)C(=O)O (H-[Tpi]EFW-OH) | 18.24
O=C(O)[C@H](Cc1c[nH]c2ccccc12)NC(=O)[C@H](Cc1ccccc1)NC(=O)[C@H](Cc1ccccc1)NC(=O)[C@@H]1Cc2c([nH]c3ccccc23)CN1 (H-[Tpi]FFW-OH) | 31.34
O=C(CNC(=O)[C@@H]1Cc2c([nH]c3ccccc23)CN1)N[C@@H](Cc1ccccc1)C(=O)N[C@@H](Cc1c[nH]c2ccccc12)C(=O)O (H-[Tpi]GFW-OH) | 10.36

Each compound was assayed on Mus musculus (assay: Analgesic activity in ICR mouse assessed as increase in pain threshold at 0.15 mmol/kg, po after 150 mins by tail flick method (reference value: 9.02 +/- 12.19 %)).
Assay type: functional

Compound | Activity [%]
NCCCC[C@H](N)C(=O)N[C@@H](Cc1ccccc1)C(=O)N[C@@H](Cc1c[nH]c2ccccc12)C(=O)O (H-Lys-Phe-Trp-OH) | 11.23
O=C(O)C[C@H](NC(=O)[C@@H]1Cc2c([nH]c3ccccc23)CN1)C(=O)N[C@@H](Cc1ccccc1)C(=O)N[C@@H](Cc1c[nH]c2ccccc12)C(=O)O (H-[Tpi]DFW-OH) | 13.54
O=C(O)CC[C@H](NC(=O)[C@@H]1Cc2c([nH]c3ccccc23)CN1)C(=O)N[C@@H](Cc1ccccc1)C(=O)N[C@@H](Cc1c[nH]c2ccccc12)C(=O)O (H-[Tpi]EFW-OH) | 12.25
O=C(O)[C@H](Cc1c[nH]c2ccccc12)NC(=O)[C@H](Cc1ccccc1)NC(=O)[C@H](Cc1ccccc1)NC(=O)[C@@H]1Cc2c([nH]c3ccccc23)CN1 (H-[Tpi]FFW-OH) | 21.12
O=C(CNC(=O)[C@@H]1Cc2c([nH]c3ccccc23)CN1)N[C@@H](Cc1ccccc1)C(=O)N[C@@H](Cc1c[nH]c2ccccc12)C(=O)O (H-[Tpi]GFW-OH) | 22.37

The compounds below were run on Mus musculus (assay: Analgesic activity in ICR mouse assessed as increase in pain threshold at 0.15 mmol/kg, po after 180 mins by tail flick method (reference value: 8.75 +/- 9.73 %)).
Assay type: functional

Compound | Activity [%]
NCCCC[C@H](N)C(=O)N[C@@H](Cc1ccccc1)C(=O)N[C@@H](Cc1c[nH]c2ccccc12)C(=O)O (H-Lys-Phe-Trp-OH) | 8.41
O=C(O)C[C@H](NC(=O)[C@@H]1Cc2c([nH]c3ccccc23)CN1)C(=O)N[C@@H](Cc1ccccc1)C(=O)N[C@@H](Cc1c[nH]c2ccccc12)C(=O)O (H-[Tpi]DFW-OH) | 18.77
O=C(O)CC[C@H](NC(=O)[C@@H]1Cc2c([nH]c3ccccc23)CN1)C(=O)N[C@@H](Cc1ccccc1)C(=O)N[C@@H](Cc1c[nH]c2ccccc12)C(=O)O (H-[Tpi]EFW-OH) | 12.32
O=C(O)[C@H](Cc1c[nH]c2ccccc12)NC(=O)[C@H](Cc1ccccc1)NC(=O)[C@H](Cc1ccccc1)NC(=O)[C@@H]1Cc2c([nH]c3ccccc23)CN1 (H-[Tpi]FFW-OH) | 15.32
O=C(CNC(=O)[C@@H]1Cc2c([nH]c3ccccc23)CN1)N[C@@H](Cc1ccccc1)C(=O)N[C@@H](Cc1c[nH]c2ccccc12)C(=O)O (H-[Tpi]GFW-OH) | 14.36

These compounds were tested on Mus musculus (assay: Analgesic activity in ICR mouse assessed as increase in pain threshold at 0.15 mmol/kg, po after 60 mins by tail flick method (reference value: 7.45 +/- 8.03 %)).
Assay type: functional

Compound | Activity [%]
NCCCC[C@H](N)C(=O)N[C@@H](Cc1ccccc1)C(=O)N[C@@H](Cc1c[nH]c2ccccc12)C(=O)O (H-Lys-Phe-Trp-OH) | 25.43
O=C(O)C[C@H](NC(=O)[C@@H]1Cc2c([nH]c3ccccc23)CN1)C(=O)N[C@@H](Cc1ccccc1)C(=O)N[C@@H](Cc1c[nH]c2ccccc12)C(=O)O (H-[Tpi]DFW-OH) | 28.12
O=C(O)CC[C@H](NC(=O)[C@@H]1Cc2c([nH]c3ccccc23)CN1)C(=O)N[C@@H](Cc1ccccc1)C(=O)N[C@@H](Cc1c[nH]c2ccccc12)C(=O)O (H-[Tpi]EFW-OH) | 17.23
O=C(O)[C@H](Cc1c[nH]c2ccccc12)NC(=O)[C@H](Cc1ccccc1)NC(=O)[C@H](Cc1ccccc1)NC(=O)[C@@H]1Cc2c([nH]c3ccccc23)CN1 (H-[Tpi]FFW-OH) | 37.2
O=C(CNC(=O)[C@@H]1Cc2c([nH]c3ccccc23)CN1)N[C@@H](Cc1ccccc1)C(=O)N[C@@H](Cc1c[nH]c2ccccc12)C(=O)O (H-[Tpi]GFW-OH) | 40.78

These compounds were tested on Mus musculus (assay: Analgesic activity in ICR mouse assessed as increase in pain threshold at 0.15 mmol/kg, po after 90 mins by tail flick method (reference value: 7.53 +/- 11.54 %)).
Assay type: functional

Compound | Activity [%]
NCCCC[C@H](N)C(=O)N[C@@H](Cc1ccccc1)C(=O)N[C@@H](Cc1c[nH]c2ccccc12)C(=O)O (H-Lys-Phe-Trp-OH) | 23.47
O=C(O)C[C@H](NC(=O)[C@@H]1Cc2c([nH]c3ccccc23)CN1)C(=O)N[C@@H](Cc1ccccc1)C(=O)N[C@@H](Cc1c[nH]c2ccccc12)C(=O)O (H-[Tpi]DFW-OH) | 34.55
O=C(O)CC[C@H](NC(=O)[C@@H]1Cc2c([nH]c3ccccc23)CN1)C(=O)N[C@@H](Cc1ccccc1)C(=O)N[C@@H](Cc1c[nH]c2ccccc12)C(=O)O (H-[Tpi]EFW-OH) | 29.25
O=C(O)[C@H](Cc1c[nH]c2ccccc12)NC(=O)[C@H](Cc1ccccc1)NC(=O)[C@H](Cc1ccccc1)NC(=O)[C@@H]1Cc2c([nH]c3ccccc23)CN1 (H-[Tpi]FFW-OH) | 40.56
O=C(CNC(=O)[C@@H]1Cc2c([nH]c3ccccc23)CN1)N[C@@H](Cc1ccccc1)C(=O)N[C@@H](Cc1c[nH]c2ccccc12)C(=O)O (H-[Tpi]GFW-OH) | 46.45

These compounds were tested on Mus musculus (assay: Antiinflammatory activity in ICR mouse assessed as inhibition of xylene-induced ear edema at 0.15 mmol/kg, po administered 30 mins before xylene challenge measured after 2 hrs relative to control).
Assay type: functional
Summary of the method: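 Male ICR mice (20 ± 2 g), randomised to test, vehicle (CMC) and aspirin (10 mg/kg oral) groups. Test agents given orally as CMC suspension. After 30 min, 0.03 mL xylene applied to both faces of the right ear, left ear as control. At 2 h mice were killed and 7 mm ear punches weighed. Edema is the right-minus-left weight, and inhibition is taken against vehicle.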

Compound | inhibition in vivo at 150 µmol/kg [%]
O=C(O)C[C@H](NC(=O)[C@@H]1Cc2c([nH]c3ccccc23)CN1)C(=O)N[C@@H](Cc1ccccc1)C(=O)N[C@@H](Cc1c[nH]c2ccccc12)C(=O)O (H-[Tpi]DFW-OH) | 40
O=C(O)CC[C@H](NC(=O)[C@@H]1Cc2c([nH]c3ccccc23)CN1)C(=O)N[C@@H](Cc1ccccc1)C(=O)N[C@@H](Cc1c[nH]c2ccccc12)C(=O)O (H-[Tpi]EFW-OH) | 28.4
O=C(O)[C@H](Cc1c[nH]c2ccccc12)NC(=O)[C@H](Cc1ccccc1)NC(=O)[C@H](Cc1ccccc1)NC(=O)[C@@H]1Cc2c([nH]c3ccccc23)CN1 (H-[Tpi]FFW-OH) | 48.2
O=C(CNC(=O)[C@@H]1Cc2c([nH]c3ccccc23)CN1)N[C@@H](Cc1ccccc1)C(=O)N[C@@H](Cc1c[nH]c2ccccc12)C(=O)O (H-[Tpi]GFW-OH) | 37.5

— ChEMBL document CHEMBL1781989, “Novel β-carboline-tripeptide conjugates attenuate mesenteric ischemia/reperfusion injury in the rat” (2011)
